The values that follow come from ChEMBL document CHEMBL1127349, “6,7,8,9-Tetrahydro-N,N-di-n-propyl-3H-benzindol-8-amines. Derivatives as potent and orally active serotonin 5-HT1A receptor agonists” (J Med Chem, 1994).

Assay [1] deals with Rattus norvegicus. In words: Motor activity was measured by motility testing on injecting the compound subcutaneously into rats at the dose of 12.5 umol/kg. The assay is classed as functional. The method in brief:
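Rats given reserpine 5 mg/kg sc 18 h beforehand, then test compound sc in neck (n = 4). Placed singly in photocell motility meters straight after dosing; counts recorded for 30 min, gross behaviour observed throughout. Value as counts/30 min with SEM.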

For assay [2], the species on record is Rattus norvegicus. In words: The concentration yielding a half maximal decrease of the 5-HTP was determined in rat limbic system. The class given is functional.
The species entered for assay [3] is Rattus norvegicus. In words: The concentration yielding a half maximal decrease of the 5-HTP was determined in rat brain hemispheres. The class given is functional.
For assay [4], the species on record is Rattus norvegicus. The assay can be described thus: The concentration yielding a half maximal decrease of the 5-HTP was determined in rat brain striatum. The class given is functional.
For assay [5], the species on record is Rattus norvegicus. In words: Log concentration to inhibit DOPA accumulation was determined in rat brain striatum. The assay is classed as functional. The method in brief:
(§1)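 Reserpine-pretreated (5 mg/kg sc, 18 h) male Sprague-Dawley rats, 200–300 g; compounds in saline given sc. DOPA and 5-HTP in limbic system, striatum and hemispheres measured by HPLC with electrochemical detection. Dose–response curves of 4–6 doses (n = 4) per area, fitted to variable-slope sigmoid on log data to give ED50.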

The species entered for assay [6] is Rattus norvegicus. In words: Log concentration to inhibit 5-HTP accumulation was determined in rat brain hemispheres. The assay is classed as functional. The procedure, abridged:
as §1

Assay [7] has as its target T1, 5-hydroxytryptamine receptor 1A (Rattus norvegicus, UniProt P19327).
T1 sequence (P19327 whole entry): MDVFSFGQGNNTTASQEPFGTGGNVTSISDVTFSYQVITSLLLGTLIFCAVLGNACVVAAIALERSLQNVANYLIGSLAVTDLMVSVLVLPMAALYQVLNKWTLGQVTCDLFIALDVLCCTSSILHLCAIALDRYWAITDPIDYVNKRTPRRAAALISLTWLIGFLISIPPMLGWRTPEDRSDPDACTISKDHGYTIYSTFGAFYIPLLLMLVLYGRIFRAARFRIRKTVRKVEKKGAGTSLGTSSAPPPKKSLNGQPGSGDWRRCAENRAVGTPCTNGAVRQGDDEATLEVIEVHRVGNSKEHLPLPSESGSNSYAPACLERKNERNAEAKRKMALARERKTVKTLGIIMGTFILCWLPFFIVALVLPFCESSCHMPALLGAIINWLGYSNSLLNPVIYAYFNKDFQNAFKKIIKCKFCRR
The assay can be described thus: Displacement of the radioligand [3H]8-OH-DPAT from 5-hydroxytryptamine 1A receptor. The method in brief:
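Rat whole brain minus brain stem and cerebellum, washed membranes in 50 mM Tris pH 8.0 with 120 mM NaCl, 4 mM CaCl2, 4 mM MgCl2, 10 μM pargyline. Nonspecific with 10 μM 5-HT. IC50 by semilog linear regression, Ki via Cheng–Prusoff; 3–7 experiments, triplicates.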

The test system of assay [8] is Rattus norvegicus. In words: The concentration yielding a half maximal decrease of the DOPA was determined in rat brain hemispheres; Inactive at 50 umol/kg. The class given is functional, organism-based. The procedure, abridged: as §1
In assay [9] the target is D(2) dopamine receptor (Rattus norvegicus, UniProt P61169). The assay can be described thus: Displacement of the radioligand [3H]spiperone from D2 receptor. The procedure, abridged: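 Rat striatal membranes in 50 mM potassium phosphate buffer, incubated with 0.5 nM [3H]spiperone (3 mg tissue) 10 min at 37 °C. Nonspecific binding defined with 10 μM 6,7-ADTN. IC50 converted to Ki by Cheng–Prusoff; 3–7 experiments, each concentration in triplicate.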
D(2) dopamine receptor, sequence (P61169 whole entry): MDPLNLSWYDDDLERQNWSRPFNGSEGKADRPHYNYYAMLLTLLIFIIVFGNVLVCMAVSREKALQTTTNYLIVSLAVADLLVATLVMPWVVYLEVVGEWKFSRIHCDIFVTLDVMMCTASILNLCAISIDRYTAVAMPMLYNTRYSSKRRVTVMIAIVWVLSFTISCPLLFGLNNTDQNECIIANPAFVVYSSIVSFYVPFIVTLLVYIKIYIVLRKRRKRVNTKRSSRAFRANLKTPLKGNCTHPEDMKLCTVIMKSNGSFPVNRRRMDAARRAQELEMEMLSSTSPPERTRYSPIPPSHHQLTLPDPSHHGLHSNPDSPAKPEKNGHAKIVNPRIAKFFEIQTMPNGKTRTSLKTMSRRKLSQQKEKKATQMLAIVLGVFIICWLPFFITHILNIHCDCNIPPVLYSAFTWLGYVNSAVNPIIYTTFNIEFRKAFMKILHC

For assay [10], the species on record is Rattus norvegicus. The assay can be described thus: Log concentration to inhibit 5-HTP accumulation was determined in rat brain striatum. The assay is classed as functional. The procedure, abridged:
as §1

For assay [11], the species on record is Rattus norvegicus. In words: Log concentration to inhibit 5-HTP accumulation was determined in rat limbic system. The assay is classed as functional. The method in brief: as §1
The species entered for assay [12] is Rattus norvegicus. In words: The concentration yielding a half maximal decrease of the DOPA was determined in rat brain striatum. The assay is classed as functional.
Assay [13] is filed under the species Rattus norvegicus. In words: The concentration yielding a half maximal decrease of the DOPA was determined in rat limbic system. The assay is classed as functional.
For assay [14], the species on record is Rattus norvegicus. The assay can be described thus: Log concentration to inhibit DOPA accumulation was determined in rat limbic system. The class given is functional. The method in brief:
as §1

For assay [15], the system named is Rattus norvegicus. The assay can be described thus: The concentration yielding a half maximal decrease of the DOPA was determined in rat limbic system; inactive at 50 umol/kg. The class given is functional, organism-based.
The test system of assay [16] is Rattus norvegicus. In words: The concentration yielding a half maximal decrease of the 5-HTP was determined in rat brain hemispheres; inactive at 50 umol/kg. The assay is classed as functional, organism-based. The procedure, abridged: as §1
The test system of assay [17] is Rattus norvegicus. In words: Motor activity was measured by motility testing on injecting the compound subcutaneously into rats at the dose of 0.02 umol/kg (1a) and 3.5 umol/kg (1b).
For assay [18], the system named is Rattus norvegicus. In words: The concentration yielding a half maximal decrease of the DOPA was determined in rat brain hemispheres; inactive at 50 umol/kg. The class given is functional, organism-based. The method in brief: as §1
Assay [19] deals with Rattus norvegicus. In words: The concentration yielding a half maximal decrease of the DOPA was determined in rat brain striatum; inactive at 50 umol/kg. The assay is classed as functional, organism-based.
In assay [20] the test system is Rattus norvegicus. In words: The concentration yielding a half maximal decrease of the 5-HTP was determined in rat brain striatum; inactive at 50 umol/kg. The class given is functional, organism-based. The procedure, abridged:
as §1

Assay [21] concerns Rattus norvegicus. The assay can be described thus: The concentration yielding a half maximal decrease of the 5-HTP was determined in rat limbic system; inactive at 50 umol/kg. The assay is classed as functional, organism-based. The procedure, abridged:
as §1

For assay [22], the species on record is Rattus norvegicus. In words: The concentration yielding a half maximal decrease of the DOPA was determined in rat limbic system. The assay is classed as functional.
The species named for assay [23] is Rattus norvegicus. The assay can be described thus: The concentration yielding a half maximal decrease of the 5-HTP was determined in rat limbic system. The class given is functional. The method in brief:
as §1

The species entered for assay [24] is Rattus norvegicus. The assay can be described thus: The concentration yielding a half maximal decrease of the 5-HTP was determined in rat brain striatum. The assay is classed as functional. The procedure, abridged: as §1
Assay [25] is filed under the species Rattus norvegicus. The assay can be described thus: The concentration yielding a half maximal decrease of the DOPA was determined in rat brain striatum. The assay is classed as functional. The method in brief: as §1
Assay [26] is filed under the species Rattus norvegicus. In words: The concentration yielding a half maximal decrease of the 5-HTP was determined in rat brain hemispheres. The class given is functional. The method in brief: as §1
Assay [27] has as its system Rattus norvegicus. The assay can be described thus: The concentration yielding a half maximal decrease of the DOPA was determined in rat limbic system; Partial response at 50 umol/kg. The class given is functional, organism-based.
Assay [28] deals with Rattus norvegicus. In words: The concentration yielding a half maximal decrease of the DOPA was determined in rat brain striatum; Partial response at 50 umol/kg. The assay is classed as functional, organism-based.
Assay [29] deals with Rattus norvegicus. In words: The concentration yielding a half maximal decrease of the 5-HTP was determined in rat brain hemispheres; Partial response at 50 umol/kg. The assay is classed as functional, organism-based. The procedure, abridged: as §1

Activity calls are given as the source filed them. The rule behind the calls is not given here.

For `CCCN(CCC)[C@@H]1CCc2ccc3[nH]ccc3c2C1`, the Activity in [1] came to 82 Counts 30min-1.
For `CCCN(CCC)[C@H]1CCc2ccc3[nH]cc(C#N)c3c2C1`, the ED50 (as a rule, the dose at which the effect has come halfway, by size or by number of responders) in assay [2] was 0.12 µmol/kg; in assay [3], 0.15 µmol/kg; in assay [4], 0.089 µmol/kg; in assay [12], 52 µmol/kg; in [13] it was 42 µmol/kg. In addition, the pED50 in assay [5] is on record as 4.29; in [6] it was 6.81; in [10], 7.05; in [11], 7.93; in [14] it was 4.37. Moreover, the Ki (commonly the equilibrium dissociation constant of an inhibitor or competing ligand from its target) in assay [7] is 2.9 nM; in assay [9], 8020 nM. For the same compound, the ED50 result in assay [8] was “inactive”. The compound also gave an Activity in [1] of 300 Counts 30min-1.
`CCCN(CCC)C1CCc2ccc3c(C=O)c[nH]c3c2C1` (stereo not given): the ED50 entry in assay [15], in assay [16], in assay [18], in [19], in assay [20] and in [21] was “inactive” in each case. The same compound gave a Counts/30 min in assay [17] of 7. Moreover, the figures for the Ki in assay [7] and in assay [9] were 6720 nM and above 16000 nM, respectively.
In the case of `CCCN(CCC)C1CCc2cc3c(C=O)c[nH]c3cc2C1` (stereo not given), the ED50 was 27.8 µmol/kg in assay [22]; 13 µmol/kg in assay [23]; 18 µmol/kg in assay [24]; 16.7 µmol/kg in assay [25]; 14 µmol/kg in assay [26]. In assay [17], the Counts/30 min is reported as 172. Besides, the pED50 in assay [6] turned out to be 4.87; in assay [10], 4.74; in assay [11], 4.88; in [14], 4.78. Further, the inhibitory constant (Ki) turned out to be 4720 nM in assay [7] and 700 nM in [9]. Besides, the ED50 entry in [18] was “inactive”.
As for `CCCN(CCC)C1CCc2ccc3cc[nH]c3c2C1` (stereo not given), the 50% effective dose (ED50) entry in [27], in [28] and in assay [29] was “Weak activity” in each case. For the same compound, the Ki in assay [7] was 220 nM; in [9], 145 nM. The ED50 entry in [18], in [20] and in [21] was “inactive” in each case. The Activity in assay [1] amounted to 119 Counts 30min-1.
Consider `CCCN(CCC)C1CCc2ccc3c(CC(F)(F)F)c[nH]c3c2C1` (stereo not given), for which the ED50 result in [15], in [16], in assay [18], in assay [19], in assay [20] and in [21] was “inactive” throughout. Affinity in assay [9] was put at a Ki of 2330 nM. In [1], the Activity is 74 Counts 30min-1.
On to `CCCN(CCC)C1CCc2ccc3[nH]ccc3c2C1` (stereo not given), for which the Activity in assay [1] is 177 Counts 30min-1.
